In ChEMBL document CHEMBL1165943, “Design and synthesis of new anticancer pyrimidines with multiple-kinase inhibitory effect” (Bioorg Med Chem, 2010):
Active and inactive are the calls of the source. The calls are words filed in the database; no cut-off is given here.

Assays:
OVCAR-5 [1] = test: Cytotoxicity against human OVCAR5 cells assessed as cell growth at 0.001 uM after 48 hrs by sulforhodamine B assay; format: functional; conditions: OVCAR-5, 48 h, read-out: Activity
[2] = Cytotoxicity against human Hs 578T cells assessed as cell growth at 0.01 uM after 48 hrs by sulforhodamine B assay; format: functional; conditions: read-out: Activity
K562 [3] = test: Cytotoxicity against human K562 cells assessed as cell growth at 0.01 uM after 48 hrs by sulforhodamine B assay; format: functional; conditions: K562, 48 h, read-out: Activity
NCI-H522 [4] = test: Cytotoxicity against human NCI-H522 cells assessed as cell growth at 100 nM after 48 hrs by sulforhodamine B assay; format: functional; conditions: NCI-H522, 48 h, read-out: Activity
UO-31 [5] = test: Cytotoxicity against human UO31 cells assessed as cell growth at 100 nM after 48 hrs by sulforhodamine B assay; format: functional; conditions: UO-31, 48 h, read-out: Activity
SNB-75 = test: Cytotoxicity against human SNB75 cells assessed as cell growth at 0.001 uM after 48 hrs by sulforhodamine B assay; format: functional; conditions: SNB-75, 48 h, read-out: Activity
SK-MEL-2 [6] = test: Cytotoxicity against human SK-MEL-2 cells assessed as cell growth at 100 nM after 48 hrs by sulforhodamine B assay; format: functional; conditions: SK-MEL-2, 48 h, read-out: Activity
COLO 205 = test: Cytotoxicity against human COLO205 cells assessed as cell growth at 1 uM after 48 hrs by sulforhodamine B assay; format: functional; conditions: COLO 205, 48 h, read-out: Activity
Outline: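 Cells grown in RPMI 1640 with 5% FBS and 2 mM L-glutamine, seeded at 5,000–40,000 cells/well by doubling time. Time-zero plates TCA-fixed after 24 h. Five concentrations (10-fold or half-log dilutions from DMSO stock) added; 48 h at 37 °C, 5% CO2. Cold TCA fixation (final 10%, 60 min, 4 °C), 0.4% SRB stain, dye solubilized in 10 mM trizma base, A515.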

SK-OV-3 = test: Cytotoxicity against human SKOV3 cells assessed as cell growth at 0.001 uM after 48 hrs by sulforhodamine B assay; format: functional; conditions: SK-OV-3, 48 h, read-out: Activity
SF-539 [7] = test: Cytotoxicity against human SF539 cells assessed as cell growth at 1 uM after 48 hrs by sulforhodamine B assay; format: functional; conditions: SF-539, 48 h, read-out: Activity
M14 [8] = test: Cytotoxicity against human M14 cells assessed as cell growth at 100 nM after 48 hrs by sulforhodamine B assay; format: functional; conditions: M14, 48 h, read-out: Activity
NCI-H522 [9] = test: Cytotoxicity against human NCI-H522 cells assessed as cell growth at 0.01 uM after 48 hrs by sulforhodamine B assay; format: functional; conditions: NCI-H522, 48 h, read-out: Activity
OVCAR-4 = test: Cytotoxicity against human OVCAR4 cells assessed as cell growth at 1 uM after 48 hrs by sulforhodamine B assay; format: functional; conditions: OVCAR-4, 48 h, read-out: Activity
SF-268 = test: Cytotoxicity against human SF268 cells assessed as cell growth at 0.001 uM after 48 hrs by sulforhodamine B assay; format: functional; conditions: SF-268, 48 h, read-out: Activity
NCI/ADR-RES = test: Cytotoxicity against human NCI/ADR-RES cells assessed as cell growth at 0.01 uM after 48 hrs by sulforhodamine B assay; format: functional; conditions: read-out: Activity
MDA-MB-231 = test: Growth inhibition of human MDA-MB-231 cells after 48 hrs by sulforhodamine B assay; format: functional, cell-based; conditions: MDA-MB-231, 48 h
Outline: (§1)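 Cells grown in RPMI 1640 with 5% FBS and 2 mM L-glutamine, seeded at 5,000–40,000 cells/well according to doubling time. After 24 h, time-zero plates are TCA-fixed. Five concentrations (10-fold or ½log dilutions, DMSO stocks) are applied for 48 h at 37 °C, 5% CO₂. Cells are TCA-fixed, SRB-stained and read at 515 nm. IC₅₀ is taken from [(Ti−Tz)/(C−Tz)]×100 = 50.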

EKVX = test: Cytotoxicity against human EKVX cells assessed as cell growth at 0.001 uM after 48 hrs by sulforhodamine B assay; format: functional; conditions: read-out: Activity
KM12 = test: Cytotoxicity against human KM12 cells assessed as cell growth at 100 nM after 48 hrs by sulforhodamine B assay; format: functional; conditions: KM12, 48 h, read-out: Activity
K562 [10] = test: Cytotoxicity against human K562 cells assessed as cell growth at 0.001 uM after 48 hrs by sulforhodamine B assay; format: functional; conditions: K562, 48 h, read-out: Activity
SNB-19 = test: Cytotoxicity against human SNB19 cells assessed as cell growth at 0.001 uM after 48 hrs by sulforhodamine B assay; format: functional; conditions: SNB-19, 48 h, read-out: Activity
OVCAR-3 = test: Cytotoxicity against human OVCAR-3 cells assessed as cell growth at 10 uM after 48 hrs by sulforhodamine B assay; format: functional; conditions: OVCAR-3, 48 h, read-out: Activity
HCT-116 = test: Growth inhibition of human HCT116 cells after 48 hrs by sulforhodamine B assay; format: functional, cell-based; conditions: HCT-116, 48 h; outline: as §1
M14 [11] = test: Cytotoxicity against human M14 cells assessed as cell growth at 0.001 uM after 48 hrs by sulforhodamine B assay; format: functional; conditions: M14, 48 h, read-out: Activity
SN12C = test: Growth inhibition of human SN12C cells after 48 hrs by sulforhodamine B assay; format: functional, cell-based; outline: as §1
HT-29 = test: Growth inhibition of human HT-29 cells after 48 hrs by sulforhodamine B assay; format: functional, cell-based; conditions: HT-29, 48 h; outline: as §1
UO-31 [12] = test: Cytotoxicity against human UO31 cells assessed as cell growth at 0.01 uM after 48 hrs by sulforhodamine B assay; format: functional; conditions: UO-31, 48 h, read-out: Activity
OVCAR-8 = test: Growth inhibition of human OVCAR8 cells after 48 hrs by sulforhodamine B assay; format: functional, cell-based; conditions: Homo sapiens, OVCAR-8, 48 h; outline: as §1
HOP-92 = test: Growth inhibition of human HOP92 cells after 48 hrs by sulforhodamine B assay; format: functional, cell-based; outline: as §1
U-251 = test: Cytotoxicity against human U251 cells assessed as cell growth at 1 uM after 48 hrs by sulforhodamine B assay; format: functional; conditions: U-251, 48 h, read-out: Activity
OVCAR-5 [13] = test: Cytotoxicity against human OVCAR5 cells assessed as cell growth at 10 uM after 48 hrs by sulforhodamine B assay; format: functional; conditions: OVCAR-5, 48 h, read-out: Activity
SK-MEL-2 [14] = test: Cytotoxicity against human SK-MEL-2 cells assessed as cell growth at 1 uM after 48 hrs by sulforhodamine B assay; format: functional; conditions: SK-MEL-2, 48 h, read-out: Activity
Malme-3M = test: Cytotoxicity against human MALME-3M cells assessed as cell growth at 0.01 uM after 48 hrs by sulforhodamine B assay; format: functional; conditions: read-out: Activity
SF-539 [15] = test: Cytotoxicity against human SF539 cells assessed as cell growth at 100 nM after 48 hrs by sulforhodamine B assay; format: functional; conditions: SF-539, 48 h, read-out: Activity
[16] = read-out: LC50 (the source's name)

## CC(=O)Nc1cccc(-c2ccc(-c3ccnc(NC(=O)Nc4cc(C(F)(F)F)cc(C(F)(F)F)c4)n3)cn2)c1.Cl
OVCAR-5 [1]
  growth at 0.001 µM: 97%
[2]
  growth at 0.01 µM: 99%
K562 [3]
  growth at 0.01 µM: 32%
NCI-H522 [4]
  growth at 0.1 µM: 72%
UO-31 [5]
  growth at 0.1 µM: 70%
SNB-75
  growth at 0.001 µM: 57%
SK-MEL-2 [6]
  growth at 0.1 µM: 96%
COLO 205
  growth at 1 µM: 52%
SK-OV-3
  growth at 0.001 µM: 103%
SF-539 [7]
  growth at 1 µM: 37%
M14 [8]
  growth at 0.1 µM: 92%
NCI-H522 [9]
  growth at 0.01 µM: 77%
OVCAR-4
  growth at 1 µM: 4%
SF-268
  growth at 0.001 µM: 95%
NCI/ADR-RES
  growth at 0.01 µM: 94%
MDA-MB-231
  GI50: 3.72 µM
  IC50: 3.72 µM
  LC50: 62 µM
  TGI: 19.7 µM
EKVX
  growth at 0.001 µM: 90%
KM12
  growth at 0.1 µM: 92%
K562 [10]
  growth at 0.001 µM: 93%
SNB-19
  growth at 0.001 µM: 95%
OVCAR-3
  growth at 10 µM: 100%
HCT-116
  GI50: 1.6 µM
  IC50: 1.6 µM
  TGI: 4.71 µM
HCT-116; [16]
  CC50: 17.1 µM
M14 [11]
  growth at 0.001 µM: 94%
SN12C
  GI50: 9.29 µM
  IC50: 9.29 µM
  TGI: 23.8 µM
SN12C; [16]
  CC50: 57.7 µM
HT-29
  GI50: 3 µM
  IC50: 3 µM
  TGI: 8.74 µM
HT-29; [16]
  CC50: 57.6 µM
UO-31 [12]
  growth at 0.01 µM: 87%
OVCAR-8
  GI50: 2.07 µM
  TGI: 5.93 µM
OVCAR-8; read-out: IC50
  IC50: 2.07 µM
OVCAR-8; [16]
  CC50: 26.4 µM
HOP-92
  LC50: inactive
  TGI: inactive
HOP-92; hop-92
  IC50: Not Active
U-251
  growth at 1 µM: -32%
OVCAR-5 [13]
  growth at 10 µM: -96%
SK-MEL-2 [14]
  growth at 1 µM: 35%
Malme-3M
  growth at 0.01 µM: 88%
SF-539 [15]
  growth at 0.1 µM: 86%
